In brackets after ≈: the same amount, converted by molar mass.
Columns and labels:
[1] = Antioxidant activity assessed as superoxide radical scavenging activity at 0.5 mM by NBT reduction assay; format: functional
Summary of the method: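 Superoxide generated by an NADH/phenazine methosulphate system. The mix held 40 µl of 280 µM NADH, 40 µl of 80 µM NBT, 20 µl of 8 µM PMS, 10 µl of 1 mM sample in DMSO, and 0.1 M phosphate buffer pH 7.4 (concentrations are of the added solutions). Ran at room temperature, read formazan at 560 nm, and calculated %RSA = 100 − (OD test/OD control × 100).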

[2] = test system: Aspergillus fumigatus; assay: Antimicrobial activity against Aspergillus fumigatus at 100 ug/ml after 24 hrs by cup diffusion method; format: functional; conditions: for zone of inhibition at 100 µg/mL: read-out: DIZ
Summary of the method: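 Cup diffusion on potato dextrose agar plates inoculated with the fungus, with samples dissolved in DMSO. Incubated at 45 °C for A. fumigatus. Read the diameter of the clear zone of inhibition around the sample.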

[3] = test system: Trichoderma viride; assay: Antimicrobial activity against Trichoderma viride at 100 ug/ml after 24 hrs by cup diffusion method; format: functional; conditions: for zone of inhibition at 100 µg/mL: read-out: DIZ
Summary of the method: (§1)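 Cup diffusion on fungus-inoculated potato dextrose agar plates, with samples in DMSO. Incubated at 30 °C. Read the diameter of the clear inhibition zone surrounding the sample.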

[4] = test system: Yarrowia lipolytica; assay: Antimicrobial activity against Candida lipolytica at 100 ug/ml after 24 hrs by cup diffusion method; format: functional; conditions: for zone of inhibition at 100 µg/mL: read-out: DIZ; summary of the method: as §1
[5] = test system: Aspergillus niger; assay: Antimicrobial activity against Aspergillus niger at 100 ug/ml after 24 hrs by cup diffusion method; format: functional; conditions: for zone of inhibition at 100 µg/mL: read-out: DIZ; summary of the method: as §1
[6] = test system: Leishmania major; assay: Antileishmanial activity against Leishmania major promastigotes after 72 hrs; format: functional, organism-based
Summary of the method: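 Cultured Leishmania major parasites in M199 with 10% foetal bovine serum, 25 mM HEPES, and penicillin/streptomycin, at 24 °C with shaking. Harvested log-phase cells and diluted them to 2 × 10^6 cells/ml. Made 1 mg/ml DMSO stocks and serially diluted them in medium. Used DMSO as the negative control and amphotericin B as the positive control.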

Molecule	Activity [1] [%]	zone of inhibition at 100 µg/mL [2] [mm]	zone of inhibition at 100 µg/mL [3] [mm]	zone of inhibition at 100 µg/mL [4] [mm]	zone of inhibition at 100 µg/mL [5] [mm]	IC50 [6] [µg/mL]	inhibition zone (IZ) [2] [mm]	inhibition zone (IZ) [3] [mm]	inhibition zone (IZ) [4] [mm]	inhibition zone (IZ) [5] [mm]
O=C(/C=C/c1ccc(-n2ccnc2)cc1)c1ccccc1	81.9	18	3	4	4	0.91 (≈ 3.32 µM)				
NYSTATIN							22	17	16	10
COc1ccc(C(=O)/C=C/c2ccc(-n3ccnc3)cc2)cc1OC	51	10	4	4	3	0.82 (≈ 2.45 µM)				
O=C(/C=C/c1ccc(-n2ccnc2)cc1)c1ccc(Cl)c(Cl)c1	0.4	10	6	7	2	0.99 (≈ 2.88 µM)				
C[C@@H]1[C@H](O)[C@@H](C)/C=C/C=C/C=C/C=C/C=C/C=C/C=C/[C@H](O[C@@H]2O[C@H](C)[C@@H](O)[C@H](N)[C@@H]2O)C[C@@H]2O[C@](O)(C[C@@H](O)C[C@@H](O)[C@H](O)CC[C@@H](O)C[C@@H](O)CC(=O)O[C@H]1C)C[C@H](O)[C@H]2C(=O)O [AMPHOTERICIN B]						0.56 (≈ 0.606 µM)				
O=C(/C=C/c1ccc(-n2ccnc2)cc1)c1c(F)cccc1F	69.5	15	5	7	4	0.97 (≈ 3.13 µM)				
O=C(/C=C/c1ccc(-n2ccnc2)cc1)c1ccccc1Br	76	18	2	3	4	0.86 (≈ 2.43 µM)				
COc1ccc(C(=O)/C=C/c2ccc(-n3ccnc3)cc2)cc1	66	17	6	6	3	0.98 (≈ 3.22 µM)				
O=C(/C=C/c1ccc(-n2ccnc2)cc1)c1ccccc1F	79.2	17	5	5	3	0.98 (≈ 3.35 µM)				
O=C(/C=C/c1ccc(-n2ccnc2)cc1)c1cccc(F)c1F	16.7	19	4	3	4	0.83 (≈ 2.67 µM)				
O=C(/C=C/c1ccc(-n2ccnc2)cc1)c1ccc(Cl)cc1Cl	3.3	15	2	4	1	0.72 (≈ 2.1 µM)				
O=C(/C=C/c1ccc(-n2ccnc2)cc1)c1c(Cl)cccc1Cl	47.7	20	6	7	4	0.67 (≈ 1.95 µM)				
CCCOC(=O)c1cc(O)c(O)c(O)c1	91.3									
O=C(/C=C/c1ccc(-n2ccnc2)cc1)c1ccc(Cl)cc1	90.1	20	9	10	8	0.92 (≈ 2.98 µM)				
O=C(/C=C/c1ccc(-n2ccnc2)cc1)c1cccc(O)c1	8.65	5	6	5	5	0.96 (≈ 3.31 µM)				
O=C(/C=C/c1ccc(-n2ccnc2)cc1)c1ccccc1Cl	70.4	19	5	5	5	0.93 (≈ 3.01 µM)				
O=C(/C=C/c1ccc(-n2ccnc2)cc1)c1ccc(I)cc1	40.4	10	2	3	2	0.92 (≈ 2.3 µM)				
O=C(/C=C/c1ccc(-n2ccnc2)cc1)c1cc(Cl)ccc1Cl	18.8	19	10	10	6	0.99 (≈ 2.88 µM)				
O=C(/C=C/c1ccc(-n2ccnc2)cc1)c1ccc(Br)cc1	42.1	18	9	8	4	0.86 (≈ 2.43 µM)				
O=C(/C=C/c1ccc(-n2ccnc2)cc1)c1ccc(F)c(F)c1	8.3	18	3	4	4	0.89 (≈ 2.87 µM)				
COc1cccc(C(=O)/C=C/c2ccc(-n3ccnc3)cc2)c1	83.9	16	8	7	3	0.98 (≈ 3.22 µM)				
O=C(/C=C/c1ccc(-n2ccnc2)cc1)c1ccc(F)cc1	64.5	1	1	1	2	0.71 (≈ 2.43 µM)				
O=C(/C=C/c1ccc(-n2ccnc2)cc1)c1ccc(Cl)c(Cl)c1Cl	2.4	10	6	6	1	0.63 (≈ 1.67 µM)				

— ChEMBL document CHEMBL1155361, “Anti-oxidant, anti-fungal and anti-leishmanial activities of novel 3-[4-(1H-imidazol-1-yl) phenyl]prop-2-en-1-ones” (Eur J Med Chem, 2009)
